Tested on: Entamoeba histolytica
Assay: Antiamoebic activity against Entamoeba histolytica HM-1:IMSS after 72 hrs by microdilution assay
Assay type: functional, organism-based
Procedure, shortened: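 E. histolytica trophozoites grown in TYIS-33 medium; compounds dissolved in DMSO and diluted in medium to a 1 mg/mL stock, then two-fold serial dilutions in wells. Inoculum 1.7 × 10⁴ organisms/well, gassed with nitrogen, 37 °C for 72 h. Cells methanol-fixed and eosin-stained, dye released with 0.1 N NaOH, OD 490 nm read. Percent inhibition versus log dose, IC50 from linear regression.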

Structure (SMILES) | IC50
Cc1ccc(NC(=S)N2CCC(c3ccccc3)=N2)cc1 | 9.56 µM
Cc1cccc(NC(=S)N2CCC(c3cccc(Br)c3)=N2)c1 | 3.35 µM
CN(Cc1ccccc1)C(=S)N1CCC(c2cccc(Br)c2)=N1 | 4.44 µM
S=C(N1CCC(c2cccc(Cl)c2)=N1)N1CCCc2ccccc21 | 1.77 µM
S=C(N1CCCCCC1)N1CCC(c2ccccc2)=N1 | 4.39 µM
S=C(NC1C2CC3CC(C2)CC1C3)N1CCC(c2ccccc2)=N1 (stereo not given) | 1.79 µM
S=C(N1CCCC1)N1CCC(c2cccc(Cl)c2)=N1 | 2.31 µM
Fc1ccc(NC(=S)N2CCC(c3cccc(Br)c3)=N2)c(F)c1 | 0.67 µM
S=C(N1CCC(c2ccccc2)=N1)N1CCCc2ccccc21 | 6.19 µM
Cc1ccccc1NC(=S)N1CCC(c2cccc(Br)c2)=N1 | 3.82 µM
Cc1ccc(NC(=S)N2CCC(c3cccc(Cl)c3)=N2)cc1 | 2.4 µM
CN(Cc1ccccc1)C(=S)N1CCC(c2cccc(Cl)c2)=N1 | 2.91 µM
S=C(N1CCCCCC1)N1CCC(c2cccc(Br)c2)=N1 | 1.09 µM
Cc1ccccc1NC(=S)N1CCC(c2ccccc2)=N1 | 4.78 µM
S=C(N1CCCC1)N1CCC(c2cccc(Br)c2)=N1 | 2.82 µM
CN(Cc1ccccc1)C(=S)N1CCC(c2ccccc2)=N1 | 7.31 µM
Cc1ccccc1NC(=S)N1CCC(c2cccc(Cl)c2)=N1 | 1.68 µM
Fc1ccc(NC(=S)N2CCC(c3ccccc3)=N2)c(F)c1 | 1.76 µM
Fc1ccc(NC(=S)N2CCC(c3cccc(Cl)c3)=N2)c(F)c1 | 0.51 µM
CN(C(=S)N1CCC(c2cccc(Cl)c2)=N1)C1CCCCC1 | 3.71 µM
Cc1cccc(NC(=S)N2CCC(c3ccccc3)=N2)c1 | 5.01 µM
CN(C(=S)N1CCC(c2cccc(Br)c2)=N1)C1CCCCC1 | 5.25 µM
S=C(N1CCCCCC1)N1CCC(c2cccc(Cl)c2)=N1 | 0.89 µM
CN(C(=S)N1CCC(c2ccccc2)=N1)C1CCCCC1 | 5.94 µM
S=C(NC1C2CC3CC(C2)CC1C3)N1CCC(c2cccc(Cl)c2)=N1 (stereo not given) | 0.47 µM
S=C(N1CCC(c2cccc(Br)c2)=N1)N1CCCc2ccccc21 | 2.78 µM
S=C(N1CCCC1)N1CCC(c2ccccc2)=N1 | 3.73 µM
Cc1ccc(NC(=S)N2CCC(c3cccc(Br)c3)=N2)cc1 | 5.33 µM
S=C(NC1C2CC3CC(C2)CC1C3)N1CCC(c2cccc(Br)c2)=N1 (stereo not given) | 0.58 µM
Cc1cccc(NC(=S)N2CCC(c3cccc(Cl)c3)=N2)c1 | 2.81 µM

Reference: ChEMBL document CHEMBL1154438, “Synthesis, spectral studies and antiamoebic activity of new 1-N-substituted thiocarbamoyl-3-phenyl-2-pyrazolines” (Eur J Med Chem, 2009)
